Test results taken from ChEMBL document CHEMBL2311325, “New structure-activity relationship studies in a series of N,N-bis(cyclohexanol)amine aryl esters as potent reversers of P-glycoprotein-mediated multidrug resistance (MDR)” (Bioorg Med Chem, 2013).

Legend:
P-glycoprotein (ABCB1) = P-glycoprotein (ABCB1) (Homo sapiens, UniProt P08183); experiment: Inhibition of P-glycoprotein in human doxorubicin-resistant K562 cells assessed as maximal increase of pirarubicin accumulation by spectrofluorometric analysis relative to control; type: cell-based; details: probe pirarubicin
[1] = biological target: ATP-dependent translocase ABCB1 (Homo sapiens, UniProt P08183); experiment: Inhibition of P-glycoprotein in human doxorubicin-resistant K562 cells assessed as half maximal increase of pirarubicin accumulation by spectrofluorometric analysis; type: cell-based
K562 [2] = experiment: Reversal fold, ratio of doxorubicin IC50 for doxorubicin-resistant human K562 cells in absence of compound to doxorubicin IC50 for doxorubicin-resistant human K562 cells in presence of 0.1 uM of compound; type: functional
Method in brief: (§1)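 K562/DOX cells seeded at 3000 cells/well and exposed to doxorubicin (0.001-10 µM) with or without modulator (0.1 or 1.0 µM; DMSO stocks diluted in complete medium) for 72 h at 37 °C, 5% CO2. Viability read by MTT (3 h, DMSO solubilization, 540 nm). Doxorubicin IC50 taken from plotted curves. RF = IC50 without modulator / IC50 with modulator. Quadruplicate cultures.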

K562 [3] = experiment: Reversal fold, ratio of doxorubicin IC50 for doxorubicin-resistant human K562 cells in absence of compound to doxorubicin IC50 for doxorubicin-resistant human K562 cells in presence of 1 uM of compound; type: functional; method in brief: as §1
K562 [4] = experiment: Cytotoxicity against human doxorubicin-resistant K562 cells at 1 uM after 72 hrs by MTT assay; type: cell-based; details: k562, 72 h
Method in brief: (§2)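 Intrinsic cytotoxicity of compound alone (no doxorubicin) tested at 1.0 µM on K562 and K562/DOX cells. Cells in exponential growth (3-5 × 10^5 cells/mL) seeded at 3000 cells/well and incubated 72 h at 37 °C, 5% CO2. MTT added for a further 3 h, formazan dissolved in DMSO, absorbance read at 540 nm. Quadruplicate cultures.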

K562 [5] = experiment: Cytotoxicity against human K562 cells at 1 uM after 72 hrs by MTT assay; type: cell-based; details: k562, 72 h; method in brief: as §2

ATP-dependent translocase ABCB1, sequence (P08183 whole entry): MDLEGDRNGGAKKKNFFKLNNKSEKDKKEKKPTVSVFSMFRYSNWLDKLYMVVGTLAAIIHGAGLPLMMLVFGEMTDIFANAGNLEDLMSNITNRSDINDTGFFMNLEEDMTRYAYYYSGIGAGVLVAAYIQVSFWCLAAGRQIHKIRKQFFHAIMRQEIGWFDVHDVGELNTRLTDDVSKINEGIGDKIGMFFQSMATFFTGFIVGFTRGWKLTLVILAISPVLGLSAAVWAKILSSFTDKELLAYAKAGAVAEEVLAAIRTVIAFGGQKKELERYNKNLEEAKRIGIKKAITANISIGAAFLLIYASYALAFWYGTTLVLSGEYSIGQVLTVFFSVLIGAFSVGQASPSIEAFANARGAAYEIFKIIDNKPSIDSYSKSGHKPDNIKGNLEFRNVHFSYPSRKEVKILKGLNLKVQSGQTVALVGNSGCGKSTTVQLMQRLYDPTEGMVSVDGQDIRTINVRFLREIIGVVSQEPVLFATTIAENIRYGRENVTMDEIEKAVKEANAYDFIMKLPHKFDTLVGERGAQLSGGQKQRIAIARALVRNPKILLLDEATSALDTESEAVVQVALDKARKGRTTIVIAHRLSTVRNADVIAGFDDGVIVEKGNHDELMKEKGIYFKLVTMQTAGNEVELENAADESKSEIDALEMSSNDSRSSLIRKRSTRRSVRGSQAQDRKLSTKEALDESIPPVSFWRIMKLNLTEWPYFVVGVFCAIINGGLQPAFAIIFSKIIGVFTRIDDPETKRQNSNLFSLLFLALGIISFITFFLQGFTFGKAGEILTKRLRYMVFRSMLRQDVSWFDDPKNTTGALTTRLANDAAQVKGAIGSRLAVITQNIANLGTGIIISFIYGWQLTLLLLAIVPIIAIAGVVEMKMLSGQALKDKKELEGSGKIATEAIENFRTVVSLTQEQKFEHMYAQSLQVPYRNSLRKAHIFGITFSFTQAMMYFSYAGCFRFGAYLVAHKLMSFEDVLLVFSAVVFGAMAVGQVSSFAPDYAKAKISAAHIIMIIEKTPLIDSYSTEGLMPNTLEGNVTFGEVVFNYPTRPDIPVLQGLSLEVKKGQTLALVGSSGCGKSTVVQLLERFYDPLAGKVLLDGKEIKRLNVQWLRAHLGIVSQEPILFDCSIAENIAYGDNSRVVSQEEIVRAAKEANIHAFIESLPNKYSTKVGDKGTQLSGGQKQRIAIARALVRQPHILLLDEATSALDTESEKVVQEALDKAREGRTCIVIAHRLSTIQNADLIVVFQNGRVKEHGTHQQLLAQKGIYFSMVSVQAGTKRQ
P-glycoprotein (ABCB1), sequence (P08183 whole entry): as above

Emax (P-glycoprotein (ABCB1)) [%] | IC50 [1] [nM] | Compound | Ratio IC50 (K562 [2]) | Ratio IC50 (K562 [3]) | Activity (K562 [4]) | Activity (K562 [5])
76 | 1100 | COc1cc(CCC(=O)O[C@H]2CC[C@@H](N(C)[C@H]3CC[C@@H](OC(=O)c4cc(OC)c(OC)c(OC)c4)CC3)CC2)cc(OC)c1OC | – | – | – | –
99 | 20 | COc1cc(C#CC(=O)O[C@H]2CC[C@@H](N(C)[C@H]3CC[C@H](OC(=O)c4cc(OC)c(OC)c(OC)c4)CC3)CC2)cc(OC)c1OC (mixture of isomers) | 2 | 8.5 | Non-toxic | Non-toxic
99 | 70 | COc1cc(C#CC(=O)O[C@H]2CC[C@H](N(C)[C@H]3CC[C@H](OC(=O)c4cc(OC)c(OC)c(OC)c4)CC3)CC2)cc(OC)c1OC | 0.6 | 1.9 | Non-toxic | Non-toxic
99 | 140 | COc1ccc(C(C#N)(CCC(=O)O[C@H]2CC[C@H](N(C)[C@H]3CC[C@H](OC(=O)/C=C/c4cc(OC)c(OC)c(OC)c4)CC3)CC2)C(C)C)cc1OC (some centres undefined) | – | – | – | –
98 | 12 | COc1cc(/C=C/C(=O)O[C@H]2CC[C@@H](N(C)[C@H]3CC[C@H](OC(=O)c4cc(OC)c(OC)c(OC)c4)CC3)CC2)cc(OC)c1OC | – | 20.3 | – | –
90 | 180 | COc1cc(/C=C/C(=O)O[C@H]2CC[C@@H](N(C)[C@H]3CC[C@@H](OC(=O)C4c5ccccc5-c5ccccc54)CC3)CC2)cc(OC)c1OC | – | – | – | –
70 | – | COc1ccc(C(C#N)(CCCNCc2c3ccccc3cc3ccccc23)C(C)C)cc1OC (centres undefined) | – | – | – | –
76 | 610 | COc1cc(CCC(=O)O[C@H]2CC[C@H](N(C)[C@H]3CC[C@H](OC(=O)c4cc(OC)c(OC)c(OC)c4)CC3)CC2)cc(OC)c1OC | – | – | – | –
77 | 350 | COc1cc(CCC(=O)O[C@H]2CC[C@@H](N(C)[C@H]3CC[C@H](OC(=O)c4cc(OC)c(OC)c(OC)c4)CC3)CC2)cc(OC)c1OC (mixture of isomers) | – | – | – | –
75 | 630 | COc1cc(CCC(=O)O[C@H]2CC[C@H](N(C)[C@H]3CC[C@@H](OC(=O)c4cc(OC)c(OC)c(OC)c4)CC3)CC2)cc(OC)c1OC (mixture of isomers) | – | – | – | –
76 | 130 | COc1ccc(C(C(=O)O[C@H]2CC[C@H](N(C)[C@H]3CC[C@@H](OC(=O)C#Cc4cc(OC)c(OC)c(OC)c4)CC3)CC2)c2ccc(OC)cc2)cc1 (mixture of isomers) | – | – | – | –
99 | 150 | COc1ccc(C(C#N)(CCC(=O)O[C@H]2CC[C@@H](N(C)[C@H]3CC[C@@H](OC(=O)/C=C/c4cc(OC)c(OC)c(OC)c4)CC3)CC2)C(C)C)cc1OC (some centres undefined) | – | – | – | –
80 | 30 | COc1cc(/C=C/C(=O)O[C@H]2CC[C@@H](N(C)[C@H]3CC[C@@H](OC(=O)c4cc(OC)c(OC)c(OC)c4)CC3)CC2)cc(OC)c1OC | – | 9.8 | – | –
99 | 150 | COc1cc(/C=C/C(=O)O[C@H]2CC[C@H](N(C)[C@H]3CC[C@@H](OC(=O)C4c5ccccc5-c5ccccc54)CC3)CC2)cc(OC)c1OC (mixture of isomers) | – | – | – | –
77 | 500 | COc1cc(C#CC(=O)O[C@H]2CC[C@H](N(C)[C@H]3CC[C@H](OC(=O)C4c5ccccc5-c5ccccc54)CC3)CC2)cc(OC)c1OC | – | – | – | –
85 | 92 | COc1cc(/C=C/C(=O)O[C@H]2CC[C@H](N(C)[C@H]3CC[C@@H](OC(=O)c4cc(OC)c(OC)c(OC)c4)CC3)CC2)cc(OC)c1OC (mixture of isomers) | – | 7.7 | – | –
81 | 320 | COc1cc(/C=C/C(=O)O[C@H]2CC[C@H](N(C)[C@H]3CC[C@H](OC(=O)c4cc(OC)c(OC)c(OC)c4)CC3)CC2)cc(OC)c1OC | – | 9.2 | – | –
91 | 290 | COc1cc(C#CC(=O)O[C@H]2CC[C@H](N(C)[C@H]3CC[C@@H](OC(=O)C4c5ccccc5-c5ccccc54)CC3)CC2)cc(OC)c1OC (mixture of isomers) | – | – | – | –
99 | 20 | COc1ccc(C(C(=O)O[C@H]2CC[C@@H](N(C)[C@H]3CC[C@H](OC(=O)C#Cc4cc(OC)c(OC)c(OC)c4)CC3)CC2)c2ccc(OC)cc2)cc1 (mixture of isomers) | – | – | – | –
74 | 140 | COc1ccc(C(C(=O)O[C@H]2CC[C@H](N(C)[C@H]3CC[C@H](OC(=O)C#Cc4cc(OC)c(OC)c(OC)c4)CC3)CC2)c2ccc(OC)cc2)cc1 | – | – | – | –
81 | 80 | COc1cc(/C=C/C(=O)O[C@H]2CC[C@@H](N(C)[C@H]3CC[C@H](OC(=O)C4c5ccccc5-c5ccccc54)CC3)CC2)cc(OC)c1OC (mixture of isomers) | 2.3 | 5 | Non-toxic | Non-toxic
99 | 70 | COc1cc(C#CC(=O)O[C@H]2CC[C@@H](N(C)[C@H]3CC[C@@H](OC(=O)c4cc(OC)c(OC)c(OC)c4)CC3)CC2)cc(OC)c1OC | 2.3 | 4.5 | Non-toxic | Non-toxic
89 | 50 | COc1cc(C#CC(=O)O[C@H]2CC[C@@H](N(C)[C@H]3CC[C@@H](OC(=O)C4c5ccccc5-c5ccccc54)CC3)CC2)cc(OC)c1OC | – | – | – | –
89 | 80 | COc1ccc(C(C#N)(CCC(=O)O[C@H]2CC[C@@H](N(C)[C@H]3CC[C@H](OC(=O)/C=C/c4cc(OC)c(OC)c(OC)c4)CC3)CC2)C(C)C)cc1OC (mixture of isomers) | 3 | 10.7 | Non-toxic | Non-toxic
94 | 120 | COc1ccc(C(C(=O)O[C@H]2CC[C@@H](N(C)[C@H]3CC[C@@H](OC(=O)C#Cc4cc(OC)c(OC)c(OC)c4)CC3)CC2)c2ccc(OC)cc2)cc1 (mixture of isomers) | – | – | – | –
94 | 75 | COc1cc(/C=C/C(=O)O[C@H]2CC[C@H](N(C)[C@H]3CC[C@H](OC(=O)C4c5ccccc5-c5ccccc54)CC3)CC2)cc(OC)c1OC | 2 | 2.9 | Non-toxic | Non-toxic
88 | 240 | COc1ccc(C(C#N)(CCC(=O)O[C@H]2CC[C@H](N(C)[C@H]3CC[C@@H](OC(=O)/C=C/c4cc(OC)c(OC)c(OC)c4)CC3)CC2)C(C)C)cc1OC (mixture of isomers) | – | – | – | –
98 | 80 | COc1cc(C#CC(=O)O[C@H]2CC[C@H](N(C)[C@H]3CC[C@@H](OC(=O)c4cc(OC)c(OC)c(OC)c4)CC3)CC2)cc(OC)c1OC (mixture of isomers) | 1.6 | 1.5 | Non-toxic | Non-toxic
96 | 120 | COc1cc(C#CC(=O)O[C@H]2CC[C@@H](N(C)[C@H]3CC[C@H](OC(=O)C4c5ccccc5-c5ccccc54)CC3)CC2)cc(OC)c1OC (mixture of isomers) | – | – | – | –
